Assay [1] concerns the target T1, Androgen receptor/Baculoviral IAP repeat-containing protein 2 (Homo sapiens, UniProt P10275+Q13490). Briefly: Induction of AR/cIAP1 interaction in human 22Rv1 cells assessed as ubiquitin proteasome system mediated androgen receptor protein degradation at 1 to 3 uM after 6 hrs by Western blot analysis. In kind it is cell-based. Summed up:
(§1)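 22Rv1 cells were treated with compound, or with separate ligands (30 μM or 3 μM each), for 6 h. Lysates in SDS buffer (0.1 M Tris pH 8.0, 1% SDS) were normalized by BCA, run on SDS-PAGE and immunoblotted. AR/GAPDH ratio was normalized to vehicle as 100. DC50 is the concentration giving 50% AR reduction; means ± SD, n = 3; t-test against vehicle.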
Target sequence in this assay (Q13490 whole entry, looked up, one chain of several): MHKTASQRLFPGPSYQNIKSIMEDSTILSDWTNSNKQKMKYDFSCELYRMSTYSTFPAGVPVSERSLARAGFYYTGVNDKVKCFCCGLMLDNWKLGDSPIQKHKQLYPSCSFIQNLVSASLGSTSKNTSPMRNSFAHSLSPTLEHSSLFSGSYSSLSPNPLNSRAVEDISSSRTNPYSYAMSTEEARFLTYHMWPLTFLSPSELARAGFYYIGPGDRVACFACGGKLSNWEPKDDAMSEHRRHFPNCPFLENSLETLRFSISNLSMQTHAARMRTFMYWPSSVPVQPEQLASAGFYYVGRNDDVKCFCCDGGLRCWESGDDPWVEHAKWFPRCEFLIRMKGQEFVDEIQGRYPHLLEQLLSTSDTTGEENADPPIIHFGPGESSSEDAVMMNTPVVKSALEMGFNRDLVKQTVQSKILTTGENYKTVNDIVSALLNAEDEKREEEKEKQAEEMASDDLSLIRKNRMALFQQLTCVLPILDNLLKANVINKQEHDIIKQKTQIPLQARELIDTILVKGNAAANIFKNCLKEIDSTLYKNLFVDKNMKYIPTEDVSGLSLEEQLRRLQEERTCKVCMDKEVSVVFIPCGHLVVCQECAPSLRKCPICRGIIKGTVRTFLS

The target in assay [2] is T1, Androgen receptor/Baculoviral IAP repeat-containing protein 2. Briefly: Induction of AR/cIAP1 interaction in human 22Rv1 cells assessed as ubiquitin proteasome system mediated androgen receptor protein degradation by Western blot analysis.
Target sequence in this assay (Q13490 whole entry, one chain of several): as the sequence (Q13490 whole entry, looked up, one chain of several) above
In assay [3] the target is T2, Androgen receptor (Homo sapiens, UniProt P10275).
T2 sequence (P10275 whole entry): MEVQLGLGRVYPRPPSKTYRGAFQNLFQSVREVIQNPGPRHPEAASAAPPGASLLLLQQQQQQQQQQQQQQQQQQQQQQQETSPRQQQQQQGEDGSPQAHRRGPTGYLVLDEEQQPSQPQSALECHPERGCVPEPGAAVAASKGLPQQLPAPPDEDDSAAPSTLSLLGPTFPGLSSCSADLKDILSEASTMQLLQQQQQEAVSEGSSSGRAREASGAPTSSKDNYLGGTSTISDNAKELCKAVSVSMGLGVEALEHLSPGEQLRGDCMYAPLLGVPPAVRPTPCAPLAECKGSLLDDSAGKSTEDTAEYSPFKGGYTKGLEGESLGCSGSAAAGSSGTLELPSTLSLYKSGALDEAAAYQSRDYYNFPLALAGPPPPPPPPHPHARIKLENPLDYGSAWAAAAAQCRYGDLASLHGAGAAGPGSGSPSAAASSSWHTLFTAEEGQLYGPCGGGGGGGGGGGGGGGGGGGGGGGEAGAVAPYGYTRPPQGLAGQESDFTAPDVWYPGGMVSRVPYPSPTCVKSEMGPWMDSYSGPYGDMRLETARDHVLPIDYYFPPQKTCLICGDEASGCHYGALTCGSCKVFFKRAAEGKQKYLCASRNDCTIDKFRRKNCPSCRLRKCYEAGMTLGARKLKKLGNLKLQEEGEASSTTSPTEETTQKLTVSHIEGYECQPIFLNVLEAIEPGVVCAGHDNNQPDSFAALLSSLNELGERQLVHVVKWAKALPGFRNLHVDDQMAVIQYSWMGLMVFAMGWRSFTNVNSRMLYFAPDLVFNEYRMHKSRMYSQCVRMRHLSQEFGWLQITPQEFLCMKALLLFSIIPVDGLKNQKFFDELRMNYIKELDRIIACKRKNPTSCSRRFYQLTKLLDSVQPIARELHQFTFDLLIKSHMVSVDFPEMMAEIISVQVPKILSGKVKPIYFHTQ
Briefly: Displacement of [17-alpha-methyl-H-3] mibolerone from wild-type androgen receptor (unknown origin) expressed in human Freestyle293F cells measured after 3 hrs. In kind it is cell-based. Summed up:
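Wild-type AR was expressed in FreeStyle293F cells (pcDNA3.1, 48 h, 37 °C, 8% CO2). Cells were lysed in TEGM buffer (pH 7.2, molybdate, DTT) by freeze–thaw, and the supernatant from 228,000g spin was used. Lysate was incubated with 3 nM (final) [3H]mibolerone plus compound at 4 °C for 3 h. Bound and free were separated by dextran/charcoal and bound counts gave % inhibition; IC50 from three experiments.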

For assay [4], the target named is T1, Androgen receptor/Baculoviral IAP repeat-containing protein 2. In words: Induction of AR/cIAP1 interaction in human 22Rv1 cells assessed as ubiquitin proteasome system mediated androgen receptor protein degradation after 6 hrs by Western blot analysis. In kind it is cell-based. Summed up: as §1
In general terms: A western blot detects proteins with antibodies after separation by electrophoresis.
Target sequence in this assay (Q13490 whole entry, looked up, one chain of several): as the sequence (Q13490 whole entry, looked up, one chain of several) above

Assay [5] shares this target. Briefly: Induction of AR/cIAP1 interaction in human 22Rv1 cells assessed as ubiquitin proteasome system mediated androgen receptor protein degradation at 3 uM after 6 hrs by Western blot analysis. In kind it is cell-based. Summed up:
as §1
Target sequence in this assay (Q13490 whole entry, looked up, one chain of several): as the sequence (Q13490 whole entry, looked up, one chain of several) above

Assay [6] concerns the target T2, Androgen receptor. In words: Binding affinity to androgen receptor (unknown origin). Summed up:
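Wild-type AR expressed by transfection of FreeStyle293F cells (48 h shaking at 37 °C), then lysed by freeze-thaw in TEGM buffer (pH 7.2, molybdate, DTT). Cleared lysate incubated with [3H]mibolerone (final 3 nM) plus test compound at 4 °C for 3 h. Bound and free separated by dextran/charcoal, bound counted, and % inhibition calculated. IC50 taken from three separate experiments.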

The target of assay [7] is T1, Androgen receptor/Baculoviral IAP repeat-containing protein 2. Briefly: Induction of AR/cIAP1 interaction in human 22Rv1 cells assessed as ubiquitin proteasome system mediated androgen receptor protein degradation at 30 uM in presence of methyl (2S)-2-(((2S,3R)-3-amino-2-hydroxy-4-phenylbutanoyl)amino)-4-methylpentanoate after 6 hrs by Western blot analysis. In kind it is cell-based. Summed up:
as §1
Target sequence in this assay (Q13490 whole entry, looked up, one chain of several): as the sequence (Q13490 whole entry, looked up, one chain of several) above

The target is the same in assay [8]. In words: Induction of AR/cIAP1 interaction in human 22Rv1 cells assessed as ubiquitin proteasome system mediated androgen receptor protein degradation at 3 uM in presence of N-((1S)-1-Cyclohexyl-2-((2S)-2-(4-(3-methoxybenzoyl)-1,3-thiazol-2-yl)pyrrolidin-1-yl)-2-oxoethyl)-N2-methyl-L-alaninamide after 6 hrs by Western blot analysis. In kind it is cell-based. Summed up: as §1
Target sequence in this assay (Q13490 whole entry, looked up, one chain of several): as the sequence (Q13490 whole entry, looked up, one chain of several) above

Assay [9] shares this target. In words: Induction of AR/cIAP1 interaction in human 22Rv1 cells assessed as ubiquitin proteasome system mediated androgen receptor protein degradation at 3 uM in presence of 1-benzyl-4-(4-cyanophenyl)-2,5-dimethyl-1H-pyrrole-3-carbonitrile after 6 hrs by Western blot analysis. In kind it is cell-based. Summed up:
as §1
Target sequence in this assay (Q13490 whole entry, looked up, one chain of several): as the sequence (Q13490 whole entry, looked up, one chain of several) above

Assay [10] has the same target. In words: Induction of AR/cIAP1 interaction in human 22Rv1 cells assessed as ubiquitin proteasome system mediated androgen receptor protein degradation at 30 uM after 6 hrs by Western blot analysis. In kind it is cell-based. Summed up:
as §1

Calls of active or inactive are those of the source. The calls are words filed in the database; no cut-off is given here.

The record followed here is ChEMBL document CHEMBL4219028, “Development of Protein Degradation Inducers of Androgen Receptor by Conjugation of Androgen Receptor Ligands and Inhibitor of Apoptosis Protein Ligands” (J Med Chem, 2018).

Turning to `CN[C@@H](C)C(=O)N[C@H](C(=O)N1CCC[C@H]1c1nc(C(=O)c2cccc(OCCOc3ccccc3OCCOc3ccc(Cn4c(C)c(C#N)c(-c5ccc(C#N)cc5)c4C)cc3)c2)cs1)C1CCCCC1`, the outcome in [1] was inactive. Turning to `Cc1nn(-c2ccc(C#N)cc2Cl)c(C)c1Cc1ccc(C(=O)NCCOCCOCCOCCNC(=O)[C@H](CC(C)C)NC(=O)[C@@H](O)[C@H](N)Cc2ccccc2)cc1`, in [2], the DC50 (in general, the concentration giving 50% degradation) was over 30000 nM. In addition, the concentration for half-maximal inhibition (IC50) (commonly the concentration needed to halve the response being measured) in assay [3] is over 10000 nM. Turning to `CN[C@@H](C)C(=O)N[C@H](C(=O)N1CCC[C@H]1C(=O)N[C@H](C(=O)NCCOCCOCCOCCNC(=O)c1ccc(Cn2c(C)c(C#N)c(-c3ccc(C#N)cc3)c2C)cc1)C(c1ccccc1)c1ccccc1)C1CCCCC1`, the MED in [4] is 20 µM.

As to `Cc1nn(-c2ccc(C#N)c(Cl)c2)c(C)c1CCc1ccc(C(=O)NCCOCCOCCOCCNC(=O)[C@H](CC(C)C)NC(=O)[C@@H](O)[C@H](N)Cc2ccccc2)cc1`, the DC50 in assay [2] came to 20500 nM. This molecule showed an IC50 in [3] of 190 nM. Consider `CN[C@@H](C)C(=O)N[C@H](C(=O)N1CCC[C@H]1c1nc(C(=O)c2cccc(OCCOCCOCCOc3ccc(Cn4c(C)c(C#N)c(-c5ccc(C#N)cc5)c4C)cc3)c2)cs1)C1CCCCC1`, for which the outcome in assay [5] was Active. Regarding `CN[C@@H](C)C(=O)N[C@H](C(=O)N1CCC[C@H]1c1nc(C(=O)c2cccc(OCCOCCOCCOCCOc3cccc(Cn4c(C)c(C#N)c(-c5ccc(C#N)cc5)c4C)c3)c2)cs1)C1CCCCC1`, the result in assay [1] was Active.

As to `CN[C@@H](C)C(=O)N[C@H](C(=O)N1CCC[C@H]1c1nc(C(=O)c2cccc(OCCOc3ccc(OCCOc4ccc(Cn5c(C)c(C#N)c(-c6ccc(C#N)cc6)c5C)cc4)cc3)c2)cs1)C1CCCCC1`, the outcome in [1] was inactive. On the same count and under the same terms, the value for `CN[C@@H](C)C(=O)N[C@H](C(=O)N1CCC[C@H]1c1nc(C(=O)c2cccc(OCCOc3cccc(OCCOc4ccc(Cn5c(C)c(C#N)c(-c6ccc(C#N)cc6)c5C)cc4)c3)c2)cs1)C1CCCCC1` was “inactive”. For the molecule `CN[C@@H](C)C(=O)N[C@H](C(=O)N1CCC[C@H]1c1nc(C(=O)c2cccc(OCCOCCOCCNC(=O)c3ccc(Cn4c(C)c(C#N)c(-c5ccc(C#N)cc5)c4C)cc3)c2)cs1)C1CCCCC1`, the outcome in assay [1] was Active. In addition, the MED in assay [4] was found to be 3 µM. For `Cc1c(C#N)c(-c2ccc(C#N)cc2)c(C)n1Cc1ccc(C(=O)O)cc1`, the half-inhibitory concentration (IC50) in assay [6] was determined as 1.4 nM. This counts as single-digit nanomolar. `Cc1c(C#N)c(-c2ccc(C#N)cc2)c(C)n1Cc1ccccc1`: the outcome in [7] and in assay [8] was inactive. On to `CN[C@@H](C)C(=O)N[C@H](C(=O)N1CCC[C@H]1c1nc(C(=O)c2cccc(OC)c2)cs1)C1CCCCC1`, for which the outcome in assay [9] was inactive. Consider `CC(C)C[C@H](NC(=O)[C@@H](O)[C@H](N)Cc1ccccc1)C(=O)NCCOCCOCCOCCNC(=O)c1ccc(S(=O)(=O)CC(C)(O)C(=O)Nc2ccc(C#N)c(C(F)(F)F)c2)cc1` (some centres undefined), for which the DC50 in assay [2] is over 30000 nM. This molecule also had an IC50 in assay [3] of 1100 nM.

With `CN[C@@H](C)C(=O)N[C@H](C(=O)N1CCC[C@H]1c1nc(C(=O)c2cccc(OCCOCCOCCOCCOCCOc3ccc(Cn4c(C)c(C#N)c(-c5ccc(C#N)cc5)c4C)cc3)c2)cs1)C1CCCCC1`, the result in assay [5] was Active. As to `CN[C@@H](C)C(=O)N[C@H](C(=O)N1CCC[C@H]1c1nc(C(=O)c2cccc(OCCOCCOCCOCCOc3ccccc3Cn3c(C)c(C#N)c(-c4ccc(C#N)cc4)c3C)c2)cs1)C1CCCCC1`, the outcome in [1] was inactive. For `Cc1nn(-c2ccc(C#N)c(C(F)(F)F)c2)c(C)c1Cc1ccc(C(=O)NCCOCCOCCOCCNC(=O)[C@H](CC(C)C)NC(=O)[C@@H](O)[C@H](N)Cc2ccccc2)cc1`, the DC50 in assay [2] was found to be 11700 nM. This molecule showed an IC50 in assay [3] of 190 nM.

Consider `CN[C@@H](C)C(=O)N[C@H](C(=O)N1CCC[C@H]1c1nc(C(=O)c2cccc(OCCOCCOCCOCCCc3ccc(Cn4c(C)c(C#N)c(-c5ccc(C#N)cc5)c4C)cc3)c2)cs1)C1CCCCC1`, for which, in assay [1], the result was Active. On the same count and under the same terms, the value for `CN[C@@H](C)C(=O)N[C@H](C(=O)N1CCC[C@H]1c1nc(C(=O)c2cccc(OCCOCCOCCOCC#Cc3ccc(Cn4c(C)c(C#N)c(-c5ccc(C#N)cc5)c4C)cc3)c2)cs1)C1CCCCC1` was “Active”. Turning to `Cc1c(C#N)c(-c2ccc(C#N)cc2)c(C)n1Cc1ccc(C(=O)NCCOCCOCCOCCNC(=O)[C@H](CC(C)C)NC(=O)[C@@H](O)[C@H](N)Cc2ccccc2)cc1`, the MED in [4] amounted to 30 µM. The DC50 in assay [2] came to 21600 nM. In [3], this molecule registered an IC50 of 27 nM. For the same molecule, in assay [10], the outcome was Active. In turn, `Cc1nn(-c2ccc(C#N)c(Cl)c2)c(C)c1CCc1ccc(C(=O)O)cc1` showed an IC50 in assay [6] of 53 nM.
